From ChEMBL document CHEMBL1149259, “Potent N-(1,3-thiazol-2-yl)pyridin-2-amine vascular endothelial growth factor receptor tyrosine kinase inhibitors with excellent pharmacokinetics and low affinity for the hERG ion channel” (J Med Chem, 2004)
Activity calls are given as the source filed them. The calls are words filed in the database; no cut-off is given here.

Legend:
Cytochrome P450 2D6 = Cytochrome P450 2D6 (Homo sapiens, UniProt P10635); assay: Inhibition of human CYP2D6; assay type: ADME
Method in brief: (§1)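 Human liver microsomes; inhibition of probe-substrate metabolism measured with diclofenac (CYP2C9), […] (CYP2D6) and testosterone (CYP3A4).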

Cytochrome P450 3A4 = Cytochrome P450 3A4 (Homo sapiens, UniProt P08684); assay: Inhibition of human CYP3A4; assay type: ADME; method in brief: as §1
Canis familiaris [1] = assay: Increase in QT prolongation in anesthetized dog up to 22 uM plasma level; assay type: functional, organism-based; conditions: Canis lupus familiaris
Cytochrome P450 2C9 = Cytochrome P450 2C9 (Homo sapiens, UniProt P11712); assay: Inhibition of human CYP2C9; assay type: ADME; method in brief: as §1
Rattus norvegicus = assay: Metabolic stability measured as N-Glucuronidation of the parent compound in iv dosed rat; assay type: ADME, organism-based; conditions: in vivo
Rhesus monkey = assay: Metabolic stability measured as N-Glucuronidation of the parent compound in iv dosed rhesus monkey; assay type: ADME, organism-based, Macaca mulatta; conditions: in vivo
[2] = target: T1, Vascular endothelial growth factor receptor 2 (Homo sapiens, UniProt P35968); assay: Inhibition of VEGF-induced KDR autophosphorylation expressed in HEK293 cells; assay type: functional, cell-based
[3] = target: T1, Vascular endothelial growth factor receptor 2; assay: Inhibition of KDR
[4] = target: Voltage-gated inwardly rectifying potassium channel KCNH2 (Homo sapiens, UniProt Q12809); assay: Displacement of [35S][…] from human ERG expressed in HEK293 cells; assay type: cell-based; conditions: read-out: Inflection point
Canis familiaris [5] = assay: Increase in QT prolongation in anesthetized dog at 0.59 uM plasma level; assay type: functional, Canis lupus familiaris
[6] = Volume of distribution in Beagle dog at 1 mg/kg, iv and 1 mg/kg, po; assay type: ADME, organism-based, Canis lupus familiaris; conditions: in vivo, read-out: Vdss
Method in brief: (§2)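 Fasted beagle dogs, two per compound; iv 1 mg/kg as a DMSO solution; po 1 mg/kg as a solution in 0.05 M citric acid (aq) or HCl-acidified methocel. Plasma half-life, clearance, Vdss and oral bioavailability F taken as the average of the two dogs.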

[7] = Clearance in Beagle dog at 1 mg/kg, iv and 1 mg/kg, po; assay type: ADME, organism-based, Canis lupus familiaris; conditions: in vivo; method in brief: as §2
[8] = Bioavailability in Beagle dog at 1 mg/kg, iv and 1 mg/kg, po; assay type: ADME, organism-based, Canis lupus familiaris; conditions: in vivo; method in brief: as §2
[9] = Lipophilicity, log P of the compound; assay type: physicochemical; conditions: octanol/water
[10] = Metabolic stability in rat liver microsome; assay type: ADME; conditions: liver microsomes
[11] = target: Vascular endothelial growth factor receptor 2 (Mus musculus, UniProt P35918); assay: Inhibition of VEGF-induced mouse lung KDR phosphorylation
Method in brief: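 Tyrosine phosphorylation of lung KDR compared between treated and untreated lungs as a function of dose and time after dosing. In vivo IC50 expressed as plasma concentration.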

[12] = Clearance in rhesus monkey at 1 mg/kg, iv and 1 mg/kg, po; assay type: ADME, organism-based, Macaca mulatta; conditions: in vivo
Method in brief: (§3)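 Fasted rhesus monkeys, two, crossover design: 1 mg/kg po as a solution in 0.05 M citric acid, and on a separate occasion 1 mg/kg iv as a DMSO solution. Half-life, clearance, Vdss and F reported as the two-animal average.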

[13] = Volume of distribution in Sprague-Dawley rat at 2 mg/kg, iv and 10 mg/kg, po; assay type: ADME, organism-based; conditions: in vivo, read-out: Vdss
Method in brief: (§4)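 Fasted male Sprague-Dawley rats, three per group: 2 mg/kg bolus iv as a DMSO solution and 10 mg/kg by oral gavage as a solution in 0.05 M citric acid. Clearance, Vdss and F given as mean with standard deviation.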

[14] = Volume of distribution in rhesus monkey at 1 mg/kg, iv and 1 mg/kg, po; assay type: ADME, organism-based, Macaca mulatta; conditions: in vivo, read-out: Vdss; method in brief: as §3
[15] = Bioavailability in rhesus monkey at 1 mg/kg, iv and 1 mg/kg, po; assay type: ADME, organism-based, Macaca mulatta; conditions: in vivo; method in brief: as §3
[16] = Clearance in Sprague-Dawley rat at 2 mg/kg, iv and 10 mg/kg, po; assay type: ADME, organism-based; conditions: in vivo; method in brief: as §4
Homo sapiens = organism: Homo sapiens; assay: Protein binding in human plasma; conditions: read-out: PPB (converted)
[17] = Half life in Beagle dog at 0.25 mg/kg, iv and 1 mg/kg, po; assay type: ADME, organism-based, Canis lupus familiaris; conditions: in vivo
Method in brief: (§5)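 Fasted beagle dogs, two per compound; iv 0.25 mg/kg as a DMSO solution, po 1 mpk as a solution in HCl-acidified methocel or 0.05 M citric acid (aq). Half-life, plasma clearance and steady-state volume of distribution taken from the iv leg; values are the average of the two dogs.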

[18] = Volume of distribution in Beagle dog at 0.25 mg/kg, iv and 1 mg/kg, po; assay type: ADME, organism-based, Canis lupus familiaris; conditions: in vivo, read-out: Vdss; method in brief: as §5
[19] = Clearance in Beagle dog at 0.25 mg/kg, iv and 1 mg/kg, po; assay type: ADME, organism-based, Canis lupus familiaris; conditions: in vivo; method in brief: as §5
[20] = Half life in Beagle dog at 1 mg/kg, iv and 1 mg/kg, po; assay type: ADME, organism-based, Canis lupus familiaris; conditions: in vivo; method in brief: as §2
Canis familiaris [21] = assay: Increase in QT prolongation in anesthetized dog up to 60 uM plasma level; conditions: Canis lupus familiaris

T1 sequence (P35968 whole entry): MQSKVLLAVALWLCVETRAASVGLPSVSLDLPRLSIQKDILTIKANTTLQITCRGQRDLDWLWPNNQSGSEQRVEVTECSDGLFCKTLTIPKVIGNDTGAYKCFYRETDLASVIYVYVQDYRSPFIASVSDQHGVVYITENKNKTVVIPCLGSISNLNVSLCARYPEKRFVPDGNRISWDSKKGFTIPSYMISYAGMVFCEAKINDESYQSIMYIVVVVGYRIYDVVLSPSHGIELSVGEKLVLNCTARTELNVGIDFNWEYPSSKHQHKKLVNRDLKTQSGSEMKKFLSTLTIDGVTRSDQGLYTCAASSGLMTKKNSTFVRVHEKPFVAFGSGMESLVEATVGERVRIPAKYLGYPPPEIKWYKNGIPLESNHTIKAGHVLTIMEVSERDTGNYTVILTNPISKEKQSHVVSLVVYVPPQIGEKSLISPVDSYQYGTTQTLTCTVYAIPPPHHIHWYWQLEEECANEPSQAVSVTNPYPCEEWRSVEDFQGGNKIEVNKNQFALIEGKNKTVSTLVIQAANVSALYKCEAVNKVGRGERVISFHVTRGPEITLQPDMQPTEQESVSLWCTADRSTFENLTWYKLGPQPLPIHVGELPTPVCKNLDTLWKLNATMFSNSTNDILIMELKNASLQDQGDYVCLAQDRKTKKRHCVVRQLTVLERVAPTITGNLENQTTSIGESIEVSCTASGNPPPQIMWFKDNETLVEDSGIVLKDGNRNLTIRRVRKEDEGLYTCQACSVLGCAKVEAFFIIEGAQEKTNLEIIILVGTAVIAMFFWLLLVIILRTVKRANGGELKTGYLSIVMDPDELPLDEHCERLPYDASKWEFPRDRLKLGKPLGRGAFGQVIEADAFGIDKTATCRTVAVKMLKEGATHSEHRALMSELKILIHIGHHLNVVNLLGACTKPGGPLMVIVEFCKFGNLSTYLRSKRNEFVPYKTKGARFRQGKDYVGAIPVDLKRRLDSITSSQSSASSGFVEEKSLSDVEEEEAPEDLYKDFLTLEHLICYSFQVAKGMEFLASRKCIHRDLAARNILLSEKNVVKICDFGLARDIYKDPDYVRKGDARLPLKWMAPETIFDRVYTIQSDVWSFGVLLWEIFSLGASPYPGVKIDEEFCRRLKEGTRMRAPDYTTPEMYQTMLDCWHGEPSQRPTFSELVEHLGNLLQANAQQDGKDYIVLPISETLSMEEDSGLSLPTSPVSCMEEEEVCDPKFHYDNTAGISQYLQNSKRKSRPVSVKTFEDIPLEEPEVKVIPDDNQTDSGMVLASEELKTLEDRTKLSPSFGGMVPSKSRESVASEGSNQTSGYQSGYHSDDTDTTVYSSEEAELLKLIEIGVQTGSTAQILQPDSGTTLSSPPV
Voltage-gated inwardly rectifying potassium channel KCNH2, sequence (Q12809 whole entry): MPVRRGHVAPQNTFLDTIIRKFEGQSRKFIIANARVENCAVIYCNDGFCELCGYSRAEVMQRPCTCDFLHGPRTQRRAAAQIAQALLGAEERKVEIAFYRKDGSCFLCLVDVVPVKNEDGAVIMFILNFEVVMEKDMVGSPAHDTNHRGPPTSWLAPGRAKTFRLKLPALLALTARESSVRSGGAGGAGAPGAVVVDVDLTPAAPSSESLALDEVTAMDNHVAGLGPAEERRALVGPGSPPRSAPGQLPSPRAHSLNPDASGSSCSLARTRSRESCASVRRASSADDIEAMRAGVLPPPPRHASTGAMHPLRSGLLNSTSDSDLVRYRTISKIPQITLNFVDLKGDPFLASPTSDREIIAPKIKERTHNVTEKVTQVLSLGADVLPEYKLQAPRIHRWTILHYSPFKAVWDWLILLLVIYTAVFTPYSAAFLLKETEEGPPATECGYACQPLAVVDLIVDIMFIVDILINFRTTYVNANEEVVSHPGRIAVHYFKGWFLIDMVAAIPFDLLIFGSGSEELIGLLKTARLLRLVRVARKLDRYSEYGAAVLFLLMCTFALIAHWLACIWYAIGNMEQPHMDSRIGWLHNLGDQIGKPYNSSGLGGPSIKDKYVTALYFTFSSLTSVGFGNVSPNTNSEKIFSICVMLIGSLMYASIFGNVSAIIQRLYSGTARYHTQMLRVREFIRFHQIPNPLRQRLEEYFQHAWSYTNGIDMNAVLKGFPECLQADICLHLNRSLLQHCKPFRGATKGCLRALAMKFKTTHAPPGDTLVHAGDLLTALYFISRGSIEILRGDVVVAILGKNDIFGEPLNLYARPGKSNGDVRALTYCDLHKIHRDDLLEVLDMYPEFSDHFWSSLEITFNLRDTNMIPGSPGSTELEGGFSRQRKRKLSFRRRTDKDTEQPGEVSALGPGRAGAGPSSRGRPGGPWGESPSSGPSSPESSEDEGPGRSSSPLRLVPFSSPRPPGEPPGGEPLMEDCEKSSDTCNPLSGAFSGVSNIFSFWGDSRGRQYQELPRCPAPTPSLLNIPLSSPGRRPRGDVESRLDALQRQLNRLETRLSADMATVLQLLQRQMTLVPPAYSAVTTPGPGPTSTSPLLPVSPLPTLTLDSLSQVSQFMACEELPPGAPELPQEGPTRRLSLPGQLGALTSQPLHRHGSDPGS
Cytochrome P450 2C9, sequence (P11712 whole entry): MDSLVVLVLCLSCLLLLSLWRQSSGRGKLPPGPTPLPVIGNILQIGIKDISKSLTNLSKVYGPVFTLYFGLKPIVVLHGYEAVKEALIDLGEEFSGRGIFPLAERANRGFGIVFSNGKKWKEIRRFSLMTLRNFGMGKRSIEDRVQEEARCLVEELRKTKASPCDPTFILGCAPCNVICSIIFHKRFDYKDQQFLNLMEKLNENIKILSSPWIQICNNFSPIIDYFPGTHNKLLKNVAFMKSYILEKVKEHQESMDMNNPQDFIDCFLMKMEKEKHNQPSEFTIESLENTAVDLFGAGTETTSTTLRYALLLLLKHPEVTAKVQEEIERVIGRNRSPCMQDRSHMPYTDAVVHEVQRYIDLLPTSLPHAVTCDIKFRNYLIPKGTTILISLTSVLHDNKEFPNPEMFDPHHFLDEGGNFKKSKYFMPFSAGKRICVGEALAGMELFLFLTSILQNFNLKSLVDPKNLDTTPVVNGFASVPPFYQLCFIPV
Cytochrome P450 3A4, sequence (P08684 whole entry): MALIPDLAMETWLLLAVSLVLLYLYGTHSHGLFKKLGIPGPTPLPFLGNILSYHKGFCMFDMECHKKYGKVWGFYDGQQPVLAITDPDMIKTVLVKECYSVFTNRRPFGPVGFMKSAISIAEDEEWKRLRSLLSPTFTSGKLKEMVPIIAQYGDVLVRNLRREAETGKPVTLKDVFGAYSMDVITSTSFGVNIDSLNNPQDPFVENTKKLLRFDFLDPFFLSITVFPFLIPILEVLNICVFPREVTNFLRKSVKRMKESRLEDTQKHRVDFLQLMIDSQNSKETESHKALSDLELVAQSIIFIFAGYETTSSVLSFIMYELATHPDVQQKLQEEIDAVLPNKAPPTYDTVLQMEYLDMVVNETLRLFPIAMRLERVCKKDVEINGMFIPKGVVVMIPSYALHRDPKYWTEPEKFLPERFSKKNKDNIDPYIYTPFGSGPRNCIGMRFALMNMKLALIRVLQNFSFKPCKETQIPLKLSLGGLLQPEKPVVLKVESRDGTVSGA
Cytochrome P450 2D6, sequence (P10635 whole entry): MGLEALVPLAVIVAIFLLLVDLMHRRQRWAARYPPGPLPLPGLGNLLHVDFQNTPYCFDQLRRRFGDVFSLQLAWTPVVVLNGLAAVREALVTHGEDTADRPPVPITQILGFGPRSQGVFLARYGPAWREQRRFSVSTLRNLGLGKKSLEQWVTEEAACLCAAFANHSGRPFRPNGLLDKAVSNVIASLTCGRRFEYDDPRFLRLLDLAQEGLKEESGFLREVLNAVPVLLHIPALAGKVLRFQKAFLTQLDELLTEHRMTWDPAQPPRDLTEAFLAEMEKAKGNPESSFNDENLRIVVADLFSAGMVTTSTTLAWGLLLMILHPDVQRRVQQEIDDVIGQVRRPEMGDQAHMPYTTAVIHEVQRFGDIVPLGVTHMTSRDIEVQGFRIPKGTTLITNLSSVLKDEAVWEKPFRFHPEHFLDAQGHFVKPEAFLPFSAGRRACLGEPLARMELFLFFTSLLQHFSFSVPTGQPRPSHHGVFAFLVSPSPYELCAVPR

## CNC(=O)N1CCN(Cc2ccnc(Nc3ncc(C#N)s3)c2C)CC1
Cytochrome P450 2D6
  IC50: > 100000 nM
Cytochrome P450 3A4
  IC50: > 100000 nM
Canis familiaris [1]
  Activity: inactive
Cytochrome P450 2C9
  IC50: > 100000 nM

## CNC(=O)N1CCN(Cc2ccnc(N(c3ncc([14C]#N)s3)C3O[C@H](C(=O)O)[C@@H](O)[C@H](O)[C@H]3O)c2)CC1 (stereo partly specified)
Rattus norvegicus
  Stability: 37.6%
Rhesus monkey
  Stability: 63.3%

## CC(=O)N1CCN(Cc2ccnc(Nc3ncc(-c4ccccc4)s3)c2)CC1
[2]
  IC50: 43 nM
[3]
  IC50: 8 nM
[4]
  IC50: 240 nM

## c1ccc(-c2cnc(Nc3ccc(CN4CCCC4)cn3)s2)cc1
Canis familiaris [5]
  Activity: 10%
[4]
  IC50: 8 nM

## CS(=O)(=O)C1CCN(Cc2ccnc(Nc3ncc(C#N)s3)c2)CC1
[6]
  Vd: 0.96 L/kg
[7]
  clearance: 1.8 mL/min/kg
[2]
  IC50: 31 nM
[3]
  IC50: 7 nM
[8]
  bioavailability: 95%
[9]
  logP: 2.06

## c1ccc(-c2cnc(Nc3cc(CN4CCCC4)ccn3)s2)cc1
[2]
  IC50: 15 nM
[3]
  IC50: 3 nM
[10]
  half-life: 8 min

## CNC(=O)N1CCN(Cc2ccnc(Nc3ncc(C#N)s3)c2)CC1
Cytochrome P450 2D6
  IC50: > 50000 nM
[6]
  Vd: 0.72 L/kg
[11]
  IC50: 90 nM
Cytochrome P450 3A4
  IC50: > 50000 nM
[7]
  clearance: 0.51 mL/min/kg
[12]
  clearance: 17.2 mL/min/kg
[13]
  Vd: 1.5 L/kg
[2]
  IC50: 27 nM
[14]
  Vd: 1.3 L/kg
[3]
  IC50: 12 nM
[4]
  IC50: 9280 nM
[15]
  bioavailability: 43%
[16]
  clearance: 13.3 mL/min/kg
[8]
  bioavailability: 99%
Cytochrome P450 2C9
  IC50: > 50000 nM
[9]
  logP: 2.06

## CN(C)C(=O)N1CCN(Cc2ccnc(Nc3ncc(C#N)s3)c2)CC1
Homo sapiens
  fraction unbound: 0.041
[17]
  half-life: 2 h
[18]
  Vd: 0.88 L/kg
[2]
  IC50: 40 nM
[3]
  IC50: 10 nM
[4]
  IC50: 3510 nM
[19]
  clearance: 7.4 mL/min/kg
[9]
  logP: 2.74

## N#Cc1cnc(Nc2cc(CN3CCOCC3)ccn2)s1
[17]
  half-life: 2.5 h
[18]
  Vd: 1 L/kg
[2]
  IC50: 43 nM
[3]
  IC50: 8 nM
[19]
  clearance: 12.4 mL/min/kg

## N#Cc1cnc(Nc2cc(CN3CCN(C(N)=O)CC3)ccn2)s1
[17]
  half-life: 2.9 h
[18]
  Vd: 0.34 L/kg
[4]
  IC50: 24700 nM
[19]
  clearance: 2.6 mL/min/kg

## N#Cc1cnc(Nc2cc(CN3CCN(C(=O)CO)CC3)ccn2)s1
Homo sapiens
  fraction unbound: 0.262
[6]
  Vd: 0.47 L/kg
[20]
  half-life: 6.6 h
[7]
  clearance: 0.88 mL/min/kg
[2]
  IC50: 35 nM
[3]
  IC50: 9 nM
[4]
  IC50: 9870 nM
[8]
  bioavailability: 61%
[9]
  logP: 1.68

## CS(=O)(=O)N1CCN(Cc2ccnc(Nc3ncc(-c4ccccc4)s3)c2)CC1
[4]
  IC50: 130 nM

## CC(=O)N1CCN(Cc2ccnc(Nc3ncc(C#N)s3)c2)CC1
[6]
  Vd: 0.72 L/kg
[20]
  half-life: 7.2 h
[7]
  clearance: 1.2 mL/min/kg
[2]
  IC50: 41 nM
[3]
  IC50: 13 nM
[8]
  bioavailability: 87%
Canis familiaris [21]
  Activity: inactive
[9]
  logP: 2.05
